M1 antag = blocks human M1 muscarinic receptor | 1.3% of 360,000 active | P11229 | CHO-K1 hM1, Fluo-8 calcium fluorescence, ACh EC80 antagonist | inhibition, % at 3 µM;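 active = percent inhibition above its own plate's cutoff, namely the mean of that plate's compound wells plus 3 SD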;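 note: peak over basal fluorescence ratio during 140 s after agonist addition; 0% = ACh EC80 plus DMSO and 100% = DMSO alone without agonist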
TAAR1 antag = antagonists of human TAAR1. CHO RD-HGA16 TAAR1, Fluo-8 calcium fluorescence, antagonist. inhibition, % at 3 µM. 1.5% of 360,000 active. AID 624466;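 active = inhibition above a per-plate cutoff, the mean inhibition of test compounds on that plate plus 3 SD, cut at about 49% in these data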;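 note: 0% = DMSO plus EC80 beta-PEA response and 100% = DMSO alone without agonist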
Target sequence (Q96RJ0 whole entry, looked up): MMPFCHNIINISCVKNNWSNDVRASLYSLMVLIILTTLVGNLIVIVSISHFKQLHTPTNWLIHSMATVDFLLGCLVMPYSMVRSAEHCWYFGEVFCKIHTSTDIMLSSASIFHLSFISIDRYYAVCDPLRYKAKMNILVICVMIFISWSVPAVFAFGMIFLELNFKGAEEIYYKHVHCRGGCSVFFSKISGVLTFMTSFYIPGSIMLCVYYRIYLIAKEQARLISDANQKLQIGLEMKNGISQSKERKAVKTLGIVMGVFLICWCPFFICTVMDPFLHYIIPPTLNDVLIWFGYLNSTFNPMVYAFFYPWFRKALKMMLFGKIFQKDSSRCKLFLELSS
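System: CHO RD-HGA16 cells bearing hTAAR1. Reagent: EC80 β-phenethylamine stimulus. Schedule: seeding 17-24 h prior, 75-min 37 °C, 30-min RT dye loading. Signal: Fluo-8 intracellular calcium dye fluorescence, real-time kinetic reads. Read-out: % inhibition from peak post-agonist over basal fluorescence ratio. Benchmarks: vehicle wells and EC80 agonist wells. Replicates: n of 1.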
CHRM1 agonist = human M1 muscarinic receptor agonism; 0.33% of 360,000 active; AID 588814; activation, % at 3 µM; CHO-K1 hM1, Fluo-8 calcium fluorescence, agonist mode; 0% DMSO, 100% acetylcholine EC100;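 active = activation above the run's mean compound activation plus 3 SD, cut at about 16% in these data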;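 note: peak over basal fluorescence ratio within a 140 s kinetic read after compound addition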
HTR2A ag = activates the mouse 5-HT2A serotonin receptor; CHO-K1 mHTR2A beta-arrestin complementation, luminescence; percent of 30 µM serotonin response; activation, % at 7.6 µM; 0.66% of 360,000 active; AID 624169;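 active = activation above a run cutoff, the mean activation of all tested compounds plus 3 SD, cut at about 14% in these data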;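 note: 0% = plate median of compound wells and 100% = 30 µM serotonin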
M1 PAM = positive allosteric modulators of human M1 muscarinic receptor. P11229. CHO-K1 hM1, Fluo-8 calcium fluorescence, ACh EC20; 0% = ACh EC20, 100% = maximal ACh. activation, % at 3 µM. 0.088% of 360,000 active. AID 588819; in the data active = activation above about 19%, passing the limit was not always enough
TAAR1 ag = human TAAR1 agonism. Q96RJ0. CHO RD-HGA16 TAAR1, Fluo-8 calcium fluorescence; vehicle wells 0%, saturating PEA agonist 100%. activation, % at 3 µM. 0.99% of 360,000 active. AID 624467;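 active = activation above the mean activation of all test compounds in the run plus 3 SD, cut at about 38% in these data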
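Repeats: no replicates (n 1) | Material: CHO-derived RD-HGA16 cells with stable Gα16 and human TAAR1 | Technique: Kinetic Fluo-8 calcium fluorescence | Schedule: 17-24 h seeding, 75 min 37 °C dye, 30 min RT | Evaluation: % activation from peak over basal fluorescence ratio, DMSO-to-PEA scaled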
Active calls of the source: *; nt = not tested or not shown; + = active, no number. Sampled rows, rich in hits. Any-hit rate of the full collection: about 3.9%.

SMILES	M1 antag	TAAR1 antag	CHRM1 agonist	HTR2A ag	M1 PAM	TAAR1 ag
CSC(=S)N/N=C(\C)c1ccccc1	11.9	20.4	-0.8	-3.7	-8.2	2.9
Cc1ccccc1C(=NCCCN(C)C)c1ccccc1C	77.2*	7.2	-15.4	-0.5	-27.6	1.7
C#CCOCCOCCOCCNc1nc(N2CCN(C(=O)[C@H](CC(N)=O)n3cc(C(N)[C@@H](C)CC)nn3)CC2)nc(N2CCN(C(=O)[C@H](CCC(=O)O)n3cc([C@@H](N)CCCCN)nn3)CC2)n1 (stereo partly specified)	-6.6	12.3	-1.3	1.0	7.9	9.9
COC(=O)[C@@]12C[C@@H](CC(=O)NCc3cccc(C(F)(F)F)c3)C(=O)N(CCc3ccc(OC)c(OC)c3)C1=CCC(C)(C)C2	nt	57.6*	nt	3.4	nt	7.7
COc1cc(/C=C2\COC/C(=C\c3ccc(O)c(OC)c3)C2=O)ccc1O	3.1	45.5	0.0	0.1	3.3	12.3
FC(F)Oc1ccc(NC(=S)NNc2ccnc3cc(Cl)ccc23)cc1	8.0	20.9	-8.7	-7.9	-8.7	17.8
Cc1ccc(-c2cc(C(=O)Nc3cccc(S(=O)(=O)N(C)C)c3)c3ccccc3n2)o1	8.5	58.4*	-5.3	-5.1	-3.4	28.8
N#C/C=C/N1CCN(C(=O)c2ccco2)CC1	-8.0	-33.7	-2.1	0.4	6.8	41.2*
CCCOc1cccc(C(=O)N/N=C/c2coc3ccccc3c2=O)c1	29.6*	4.0	0.0	-0.3	1.2	0.0
CCCOc1ccc(C(=O)NC(=S)N2CCN(c3cc4c(cc3F)c(=O)c(C(=O)O)cn4CC)CC2)cc1	-14.3	-16.3	-2.7	1.4	12.9	2.6
CC1CN(C(=O)COc2ccc3c(-c4ccccc4)cc(=O)oc3c2)CC(C)O1 (stereo unspecified)	29.4*	-7.4	-2.1	0.3	-14.1	0.0
Cc1cccc(-c2nsc(SCC(=O)Nc3ccc4c(c3)OCO4)n2)c1	6.9	2.1	-5.5	-1.1	-2.6	0.4
Cc1ccc2c(c1)C1CN(C)CCC1N2C(=O)c1cccc(S(=O)(=O)N2CC(C)CC(C)C2)c1 (stereo unspecified)	37.4*	-25.9	-7.9	2.3	-23.8	2.4
CCCCN(CC)CCNC(=O)c1cc2c(-c3ccccc3F)nn(C)c2s1	-24.6	-11.5	-7.1	-11.2	27.8*	6.4
CC(=O)c1c(C)[nH]c(C(=O)COC(=O)c2cc(S(=O)(=O)N(C)c3ccccc3)ccc2Cl)c1C	-6.5	11.9	-7.0	4.8	-1.2	-0.6
CCN1CCN(c2nc(-c3ccccc3)c3ccccc3n2)CC1	47.5*	-14.6	-10.7	-11.5	-29.4	-0.6
CC(=O)O[C@H]1C=C[C@@H](C#Cc2ccc(C(C)(C)C)cc2)O[C@@H]1COC(=O)Nc1ccccc1	nt	-1.9	nt	nt	nt	0.1
FC(F)Sc1ccc(-n2c(-c3ccc(Cl)cc3)c[n+]3c2CCC3)cc1	61.3*	2.3	-5.9	-7.7	-20.8	7.9
COc1ccc(N(CC(=O)Nc2cc(C)ccc2C)S(=O)(=O)c2ccccc2[N+](=O)[O-])c(OC)c1	0.7	4.3	-10.2	-4.6	0.8	4.3
COC(C[C@H](O)[C@@H](C)[C@H](O)COCc1ccccc1)OC	12.9	9.1	-0.8	9.9	-4.4	0.2
Cc1cccc(OCC(=O)Nc2ccc3c(c2)nc(CCN2CCN(c4ccccn4)CC2)n3C)c1	87.9*	47.0	3.5	-4.8	-21.6	11.9
Cc1ccc(NC(=O)N(CCCN2CCOCC2)Cc2cccs2)cc1C	-31.4	3.3	-3.1	-8.6	32.4*	0.6
CCN(CC)S(=O)(=O)c1cc(NC(=O)CNc2cccc(S(=O)(=O)N3CCCC3)c2)ccc1C	29.0*	nt	-0.6	9.4	-5.8	nt
O=C1[C@H](Cc2ccccc2)NCCCC[C@@H](c2ccc(Cl)cc2)N1Cc1ccc(Cl)cc1	-4.0	13.8	0.9	2.0	14.1	41.1*
O=C(O)C1=C(C(=O)O)C2C=CC1C2	-20.0	-19.9	-1.4	-4.8	15.4	6.5
SMILES	M1 antag	TAAR1 antag	CHRM1 agonist	HTR2A ag	M1 PAM	TAAR1 ag
COc1ccc(/C=C/C(=O)NC(=S)NNC(=O)c2ccco2)cc1	-9.7	24.5	2.0	-5.6	7.5	17.9
O=c1c2cc(NC(=S)NCCCN3CCC(Cc4ccccc4)CC3)ccc2nc2n1CCCCC2	67.2*	8.1	-1.8	-5.6	-25.9	26.8
Cc1cccc(C)c1OCC(O)CN (stereo unspecified)	-20.3	-16.2	-0.7	8.6	4.3	41.2*
CC(C)c1[nH]nc2c1C(c1cccc(C(F)(F)F)c1)N(c1ccccc1)C2=O (stereo unspecified)	nt	-63.3	nt	nt	nt	-0.4
COc1cc(-c2cc(C(=O)Nc3ccc(S(=O)(=O)Nc4ncccn4)cc3)c3ccccc3n2)cc(OC)c1OC	-7.7	-33.3	-2.2	2.3	6.5	-0.1
Cc1cc(C(=O)Nc2cccc(C(=O)O)c2)c(C)o1	-5.2	14.4	-2.2	2.0	0.9	6.3
Nc1ccc2ccc(O)cc2c1	-10.2	5.8	-1.5	-0.6	6.1	-0.3
O=C(CN1CCN(S(=O)(=O)c2ccc3c(c2)OCCCO3)CC1)N1CCc2ccccc21	-26.1	-4.7	-0.6	-1.6	18.4	-1.4
CN(N=C(c1ccccc1)c1ccccc1)c1ccccc1	-5.5	-3.1	0.9	-6.2	5.2	0.7
COC(=O)c1ccccc1-c1c2ccc(=N)cc-2oc2cc(N)ccc12	101.9*	104.8*	890.2*	-11.8	-23.7	+
Nc1[nH]c(C(=O)c2ccccc2)c(-c2ccc(Cl)cc2Cl)c1C(=O)c1ccc(Cl)c(Cl)c1	nt	-26.6	nt	-0.9	nt	10.0
C[C@H](NC(=O)c1ccccc1)C(=O)OCC(=O)Nc1ccc2c(c1)OCO2	-2.2	49.0*	3.0	1.4	17.3	1.5
O=C(COC(=O)Cc1c[nH]c2ccccc12)NC1CCS(=O)(=O)C1 (stereo unspecified)	27.2*	-9.9	-1.7	4.7	-8.4	1.1
O=C1CC(c2ccco2)CC(O)=C1C=NCCN1CCNCC1 (stereo unspecified)	38.8*	3.1	2.1	3.9	-12.8	6.5
O=C(c1ccc2c3c(cccc13)CC2)C1CCCN(Cc2cccnc2)C1 (stereo unspecified)	-6.7	-17.5	-6.3	-5.2	-4.2	1.8
COc1ccccc1NS(=O)(=O)c1ccc2c(c1)OCCO2	-11.0	3.0	-0.3	-12.5	6.0	0.8
COc1cc(/C=C2\SC(=S)N(NC(=O)c3ccc(O)c(OC)c3)C2=O)ccc1O	24.8	32.4	26.8*	-5.1	-11.3	24.4
O=C1[C@H](Cc2ccccc2)NCCCC[C@H](c2ccc(Cl)cc2)N1Cc1ccccc1	-1.9	-0.4	-3.3	-0.8	4.8	2.1

Screening data from PubChem BioAssay.
